Experimental data from ChEMBL document CHEMBL4765239, “Discovery of a Novel Highly Selective Histamine H4 Receptor Antagonist for the Treatment of Atopic Dermatitis” (J Med Chem, 2018).
≈ marks a conversion by molar mass, not a printed value.

System: not listed separately
Assay: Intrinsic clearance in human liver microsomes at 5 uM incubated upto 30 mins in presence of NADPH by UPLC-UV analysis
Type: ADME, Microsome
Conditions: read-out: CLH
Summary of the method: (§1)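 Test compound at 5 µM incubated with pooled CD-1 mouse or human liver microsomes plus 1 mM NADPH. Remaining compound measured by UPLC-UV at 0, 10, 20 and 30 min. CLint derived from the first-order elimination rate constant, normalized to microsomal protein.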

SMILES | microsomal CLint at 5 µM
CN1CCN(c2nc3ncc(Cl)cc3n3cnnc23)CC1 | 0.6 µL/min/mg
CN1CCN(c2nc3ncc(C(F)(F)F)cc3n3cnnc23)CC1 | 1.31 µL/min/mg
CN1CCN(C(=O)c2cc3cc(Cl)ccc3[nH]2)CC1 [JNJ-7777120] | 6.5 µL/min/mg
CN1CCN(c2nc3ncc(Br)cc3n3cnnc23)CC1 | 1.64 µL/min/mg

More lines, now with the values ahead:

microsomal CLint at 5 µM | SMILES
7.51 µL/min/mg | Cc1ccc2nc(N3CCN(C)CC3)c3nncn3c2c1
11.5 µL/min/mg | CN1CCN(c2nc3ccccc3n3cnnc23)CC1
5.17 µL/min/mg | Cc1cnc2nc(N3CCN(C)CC3)c3nncn3c2c1
5.83 µL/min/mg | CN1CCN(c2nc3ccc(Cl)cc3n3cnnc23)CC1
0.61 µL/min/mg | CN1CCN(c2nc3ncccc3n3cnnc23)CC1

System: not listed separately
Assay: Intrinsic clearance in CD1 mouse liver microsomes at 5 uM incubated upto 30 mins in presence of NADPH by UPLC-UV analysis
Type: ADME, Microsome
Conditions: read-out: CLH
Summary of the method: as §1

SMILES | microsomal CLint at 5 µM
CN1CCN(c2nc3ncc(Cl)cc3n3cnnc23)CC1 | 1.98 µL/min/mg
CN1CCN(c2nc3ncc(C(F)(F)F)cc3n3cnnc23)CC1 | 2.05 µL/min/mg
CN1CCN(C(=O)c2cc3cc(Cl)ccc3[nH]2)CC1 [JNJ-7777120] | 128 µL/min/mg
CN1CCN(c2nc3ncc(Br)cc3n3cnnc23)CC1 | 3.13 µL/min/mg

The remaining lines, values ahead:

microsomal CLint at 5 µM | SMILES
23.3 µL/min/mg | Cc1ccc2nc(N3CCN(C)CC3)c3nncn3c2c1
73.1 µL/min/mg | CN1CCN(c2nc3ccccc3n3cnnc23)CC1
2.91 µL/min/mg | Cc1cnc2nc(N3CCN(C)CC3)c3nncn3c2c1
29.1 µL/min/mg | CN1CCN(c2nc3ccc(Cl)cc3n3cnnc23)CC1
5.36 µL/min/mg | CN1CCN(c2nc3ncccc3n3cnnc23)CC1

System: not listed separately
Assay: Basicity constant, pKa of the compound
Type: physicochemical
Conditions: not given

pKa | SMILES
9.9 | CN1CCN(c2nc3ncc(Cl)cc3n3cnnc23)CC1

System: not listed separately
Assay: Solubility of compound in SGF at pH 1.2 incubated for 2 hrs by UPLC-UV analysis
Type: physicochemical
Conditions: not given
Summary of the method: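 Compound incubated at 37 °C in FaSSIF (pH 6.5) for 0.5 h or in SGF (pH 1.2) for 2 h. Filtered through 0.45 µm, concentration measured by UPLC-UV.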

SMILES | solubility at 2 h
CN1CCN(c2nc3ncc(Cl)cc3n3cnnc23)CC1 | > 2000 µg/mL
CN1CCN(c2nc3ncc(C(F)(F)F)cc3n3cnnc23)CC1 | > 2000 µg/mL
CN1CCN(C(=O)c2cc3cc(Cl)ccc3[nH]2)CC1 [JNJ-7777120] | 1410 µg/mL (≈ 5.09 mM)
CN1CCN(c2nc3ncc(Br)cc3n3cnnc23)CC1 | 1930 µg/mL (≈ 5.54 mM)

Next, values leading:

solubility at 2 h | SMILES
> 2000 µg/mL | Cc1ccc2nc(N3CCN(C)CC3)c3nncn3c2c1
> 2000 µg/mL | CN1CCN(c2nc3ccccc3n3cnnc23)CC1
2000 µg/mL (≈ 7.05 mM) | Cc1cnc2nc(N3CCN(C)CC3)c3nncn3c2c1
> 2000 µg/mL | CN1CCN(c2nc3ccc(Cl)cc3n3cnnc23)CC1
> 2000 µg/mL | CN1CCN(c2nc3ncccc3n3cnnc23)CC1

Molecular target: Histamine H3 receptor (Homo sapiens, UniProt Q9Y5N1)
Sequence (Q9Y5N1 whole entry): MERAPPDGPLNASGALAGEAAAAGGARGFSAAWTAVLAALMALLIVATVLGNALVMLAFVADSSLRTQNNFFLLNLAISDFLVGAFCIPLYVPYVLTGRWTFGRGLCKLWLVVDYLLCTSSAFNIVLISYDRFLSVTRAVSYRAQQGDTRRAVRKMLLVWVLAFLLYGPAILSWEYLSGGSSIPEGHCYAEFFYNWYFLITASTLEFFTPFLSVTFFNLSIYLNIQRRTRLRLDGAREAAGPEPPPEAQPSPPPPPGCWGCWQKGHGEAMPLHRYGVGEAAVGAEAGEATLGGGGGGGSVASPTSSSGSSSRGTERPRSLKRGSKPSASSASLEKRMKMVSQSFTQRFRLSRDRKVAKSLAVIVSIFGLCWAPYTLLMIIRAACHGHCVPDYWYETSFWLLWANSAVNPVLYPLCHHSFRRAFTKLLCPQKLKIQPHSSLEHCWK
Assay: Displacement of [3H]-N-alpha-methylhistamine from recombinant human histamine H3 receptor expressed in CHO-K1 cell membranes measured after 30 mins by microbeta scintillation counting method
Parameters: species or system Cell membrane
Conditions: not given
Summary of the method: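 Competitive binding on CHO-K1 membranes expressing human H3R ([3H]Nα-methylhistamine) or mouse H4R ([3H]histamine). Run in 50 mM Tris-HCl pH 7.4 for 30 min at 27 °C, then filtered onto 0.5% PEI-treated glass fiber and washed three times with ice-cold buffer. Bound radioactivity read by liquid scintillation counting.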

SMILES | IC50
CN1CCN(c2nc3ncc(C(F)(F)F)cc3n3cnnc23)CC1 | 43 µM
CN1CCN(C(=O)c2cc3cc(Cl)ccc3[nH]2)CC1 [JNJ-7777120] | > 100 µM
CN1CCN(c2nc3ncc(Br)cc3n3cnnc23)CC1 | 71 µM

The remaining lines, values ahead:

IC50 | SMILES
15 µM | Cc1ccc2nc(N3CCN(C)CC3)c3nncn3c2c1
> 100 µM | CN1CCN(c2nc3ccccc3n3cnnc23)CC1
4.4 µM | CN1CCN(c2nc3ccc(Cl)cc3n3cnnc23)CC1

System: not listed separately
Assay: Solubility of compound in FaSSIF at pH 6.5 incubated for 0.5 hrs by UPLC-UV analysis
Conditions: not given

SMILES | solubility at 0.5 h
CN1CCN(c2nc3ncc(Cl)cc3n3cnnc23)CC1 | 1240 µg/mL (≈ 4.1 mM)
CN1CCN(c2nc3ncc(C(F)(F)F)cc3n3cnnc23)CC1 | 1230 µg/mL (≈ 3.65 mM)
CN1CCN(C(=O)c2cc3cc(Cl)ccc3[nH]2)CC1 [JNJ-7777120] | 378 µg/mL (≈ 1.36 mM)
CN1CCN(c2nc3ncc(Br)cc3n3cnnc23)CC1 | 679 µg/mL (≈ 1.95 mM)

Further lines, results first:

solubility at 0.5 h | SMILES
1940 µg/mL (≈ 6.88 mM) | Cc1ccc2nc(N3CCN(C)CC3)c3nncn3c2c1
1190 µg/mL (≈ 4.42 mM) | CN1CCN(c2nc3ccccc3n3cnnc23)CC1
1900 µg/mL (≈ 6.72 mM) | Cc1cnc2nc(N3CCN(C)CC3)c3nncn3c2c1
227 µg/mL (≈ 0.75 mM) | CN1CCN(c2nc3ccc(Cl)cc3n3cnnc23)CC1
> 2000 µg/mL | CN1CCN(c2nc3ncccc3n3cnnc23)CC1

System: not listed separately
Assay: Tmax in ICR mouse at 50 mg/kg, po measured upto 24 hrs by LC-MS/MS analysis
Type: ADME, organism-based
Conditions: in vivo
Summary of the method: (§2)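 Female ICR mice, n=3 per group, given test compound orally. Blood sampled at 0.5, 1, 2, 4, 7 and 24 h post dose; plasma levels quantified by LC-MS/MS. Parameters from non-compartmental analysis.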

Tmax | SMILES
30 min | CN1CCN(c2nc3ncc(Cl)cc3n3cnnc23)CC1
40.2 min | CN1CCN(c2nc3ccc(Cl)cc3n3cnnc23)CC1

Molecular target: Histamine H4 receptor (Homo sapiens, UniProt Q9H3N8)
Assay: Displacement of [3H]-histamine from recombinant human histamine H4 receptor expressed in CHO-K1 cell membranes measured after 30 mins by microbeta scintillation counting method
Parameters: species or system Cell membrane
Conditions: not given

IC50 | SMILES
0.077 µM | CN1CCN(c2nc3ncc(Cl)cc3n3cnnc23)CC1
0.57 µM | Cc1ccc2nc(N3CCN(C)CC3)c3nncn3c2c1
2.3 µM | CN1CCN(c2nc3ccccc3n3cnnc23)CC1
3 µM | CN1CCN(c2nc3ncccc3n3cnnc23)CC1

Same assay, conditions: cho-k1

IC50 | SMILES
0.022 µM | CN1CCN(c2nc3ccc(Cl)cc3n3cnnc23)CC1

System: not listed separately
Assay: Cmax in ICR mouse at 50 mg/kg, po measured upto 24 hrs by LC-MS/MS analysis
Type: ADME, organism-based
Parameters: route oral, dose 50 mg/kg, time <=24
Conditions: in vivo
Summary of the method: as §2

Cmax | SMILES
4630 ng/mL | CN1CCN(c2nc3ncc(Cl)cc3n3cnnc23)CC1
676 ng/mL | CN1CCN(c2nc3ccc(Cl)cc3n3cnnc23)CC1

System: not listed separately
Assay: AUC (all) in ICR mouse at 50 mg/kg, po measured upto 24 hrs by LC-MS/MS analysis
Type: ADME, organism-based
Parameters: route oral, dose 50 mg/kg, time <=24
Conditions: in vivo
Summary of the method: as §2

AUC at 24 h | SMILES
23600 ng·h/mL | CN1CCN(c2nc3ncc(Cl)cc3n3cnnc23)CC1
1680 ng·h/mL | CN1CCN(c2nc3ccc(Cl)cc3n3cnnc23)CC1

System: not listed separately
Assay: Lipophilicity, logD of the compound at pH 7.4
Type: physicochemical
Conditions: buffer

logD | SMILES
0.95 | CN1CCN(c2nc3ncc(Cl)cc3n3cnnc23)CC1
2.12 | CN1CCN(c2nc3ccc(Cl)cc3n3cnnc23)CC1

Molecular target: T1, 5-hydroxytryptamine receptor 3A (Homo sapiens) (UniProt P46098)
T1 sequence (whole entry): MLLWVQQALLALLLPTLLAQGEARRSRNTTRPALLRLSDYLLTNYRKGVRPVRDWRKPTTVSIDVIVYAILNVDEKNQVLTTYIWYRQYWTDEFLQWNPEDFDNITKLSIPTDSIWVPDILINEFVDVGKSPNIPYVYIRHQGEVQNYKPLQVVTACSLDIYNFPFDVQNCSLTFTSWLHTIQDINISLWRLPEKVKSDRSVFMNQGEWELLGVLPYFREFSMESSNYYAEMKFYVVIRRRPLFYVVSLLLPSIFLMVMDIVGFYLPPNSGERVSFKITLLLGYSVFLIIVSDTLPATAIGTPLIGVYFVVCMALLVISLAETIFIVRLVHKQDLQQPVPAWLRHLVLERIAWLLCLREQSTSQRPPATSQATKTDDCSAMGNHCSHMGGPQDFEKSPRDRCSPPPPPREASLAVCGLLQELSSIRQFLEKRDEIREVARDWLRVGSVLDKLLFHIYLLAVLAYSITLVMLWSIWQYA
Assay: Displacement of [3H]BRL 43694 from human recombinant 5-HT3 receptor at 10 uM after 120 mins by scintillation counting analysis relative to control
Conditions: filed as antagonist

inhibition | SMILES
100% | CN1CCN(c2nc3ncc(Cl)cc3n3cnnc23)CC1

Molecular target: T2, 5-hydroxytryptamine receptor 3A (Homo sapiens, UniProt P46098)
T2 sequence (P46098 whole entry): T1 sequence (whole entry)
Assay: Displacement of [3H]BRL 43694 from human recombinant 5-HT3 receptor after 120 mins by scintillation counting analysis
Conditions: not given

IC50 | SMILES
0.057 µM | CN1CCN(c2nc3ncc(Cl)cc3n3cnnc23)CC1
